Test results reported in article PMC8248128 (International Journal of Cancer, 2021).
Several values for one entry are separate records, joined by “and”; a condition that tells them apart may be missing. Identical values can stand only once.

What was measured:
[1] = 3 + 3 dose‐escalation: dose‐limiting toxicity; assay type: in vivo, human; conditions: patients with advanced cancer
Carboplatin = assay type: in vivo, human; conditions: Cycle 1 day 1, plasma ultrafiltrate, target AUC 4, N=21 (dose‐level 1‐4)
Summary of the method: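 Platinum from carboplatin measured in plasma and plasma ultrafiltrate by ICPMS with iridium internal standard. Carboplatin was given as a 30-min IV infusion on Day 1, dosed by Calvert formula (Cockcroft-Gault GFR), alongside oral olaparib BID from Day 0. Blood (4 mL) was sampled 0.25, 0.5, 1, 2, 4, 6, 8, 10, 24 and 48 h post-infusion. AUC0-48 calculated.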

[2] = once per 21‐day cycle with olaparib capsules 400 mg BID Day 1 to 7; cited from earlier work
[3] = Olaparib pharmacokinetics in human plasma; assay type: in vivo; conditions: Cycle 1 day 0, dose‐level 3 (MTD), olaparib 75 mg tablets, N=6, plasma
[4] = test system: PAR levels (balance of PARP and PARG activity) in peripheral blood mononuclear cells; assay: Radiation‐enhanced‐PAR pharmacodynamic assay; assay type: in vivo, human; conditions: Day 8 vs before treatment, lowest dose‐level (25 mg olaparib BID), ex vivo 8 Gy
Summary of the method: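 Venous blood (16 mL, mononuclear cell preparation citrate tubes) was drawn pre-dose Day 0 and Day 8 of cycle 1; olaparib BID from Day 0, carboplatin AUC 3 mg*min/mL IV Day 1 at this level. Three independent samples of 2 × 10⁶ PBMCs were irradiated ex vivo with 8 Gy on ice, then held 1 h on ice. PAR was quantified by HT-PARP in vivo pharmacodynamics Assay II (NCI protocol). Reduction = ([Day 0 − Day 8]/Day 0) × 100%.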

[5] = tablet 300 mg vs capsule 400 mg; cited from earlier work

Structure (SMILES)	Maximum tolerable dose (MTD), carboplatin part (target AUC) ([1]; carboplatin d1/d22 with olaparib tablets 75 mg BID, two cycles)	Carboplatin AUC0-48 (mean) (Carboplatin)	MTD, carboplatin part (target AUC) [2]	Maximum tolerable dose (MTD), olaparib part ([1]; olaparib tablets continuously with carboplatin AUC 4 mg*min/mL d1/d22, two cycles)	Olaparib AUC0-12 (mean) [3]	Relative reduction in PAR levels in PBMCs [4]	AUC of the tablet formulation (300 mg) higher than the capsule formulation (400 mg) [5]
N.N.O=C([O-])C1(C(=O)[O-])CCC1.[Pt+2] [carboplatin]	4 mg·min/mL	5.10 mg·min/mL and 5.1 mg·min/mL and 5 mg·min/mL	5 mg·min/mL				
O=C(c1cc(Cc2n[nH]c(=O)c3ccccc23)ccc1F)N1CCN(C(=O)C2CC2)CC1 [olaparib]				75 mg BID	15500 ng·h/mL	97.5% ± 0.1%	13%
